The test system of one series is PC-3. Description: Antiproliferative activity against human PC3 cells assessed as reduction in cell growth. The class given is functional, cell-based.
The subject of series [1] is MCF7. Description: Antiproliferative activity against human MCF7 cells assessed as reduction in cell growth. The format is functional, cell-based.
In a further series the test system is HepG2. Description: Antiproliferative activity against human HepG2 cells assessed as reduction in cell growth. The class given is functional, cell-based.
The nature of series [2]: Inhibition of quorum sensing in Chromobacterium violaceum ATCC 12472 assessed as inhibition zone at 5 mg/ml incubated for 48 hrs by well diffusion method. The format is functional. The note with it: read-out: IZ. The method, boiled down: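 Chromobacterium violaceum ATCC 12472 grown in LB broth at 28 °C, 48 h. 50 μL inoculated into 5 ml soft LB agar and overlaid on LB agar plates. Wells received 100 μL compound in DMSO (5 mg/ml); DMSO as negative control. 28 °C, 48 h. Growth-inhibition radius r1 and pigment-plus-growth radius r2 measured; QS inhibition = r2 − r1 (mm).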
In general terms: Agar diffusion results depend on both activity and mobility in agar.

The subject of the next series is HeLa. Description: Antiproliferative activity against human HeLa cells assessed as reduction in cell growth. The class given is functional, cell-based.
Series [3] concerns Staphylococcus aureus. Description: Antibacterial activity against Staphylococcus aureus ATCC 29213 assessed as diameter of zone inhibition at 5 mg/ml incubated for 24 hrs by agar plate diffusion method. The class given is functional. As to conditions: read-out: DIZ. The method, boiled down: (§1)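 Cup (well) agar diffusion in Mueller Hinton agar. Overnight MH broth culture diluted to 0.5 McFarland; 20 μL mixed into MH agar at 50 °C, poured into 9-cm plates. Wells cut with a cork borer and filled with 100 μL compound in DMSO (final 5 mg/mL). DMSO as negative control, ampicillin/clavulanic acid as reference. 37 °C, 24 h; inhibition zone diameter in mm.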

Series [4] concerns Pseudomonas aeruginosa. Description: Antibacterial activity against Pseudomonas aeruginosa PAO1 assessed as diameter of zone inhibition at 5 mg/ml incubated for 24 hrs by agar plate diffusion method. As to conditions: read-out: DIZ. The format is functional. The method, boiled down: as §1
Series [5] concerns Candida albicans. Description: Antifungal activity against Candida albicans CS35 assessed as diameter of zone inhibition at 5 mg/ml incubated for 24 hrs by agar plate diffusion method. The class given is functional. As to conditions: read-out: DIZ. The method, boiled down:
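Cup diffusion using Sabouraud's medium for C. albicans. 100 μL compound in DMSO (5 mg/mL) per well, DMSO as negative control, fluconazole as reference. 37 °C, 24 h; inhibition zone diameter in mm.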

The subject of series [6] is Staphylococcus aureus. Description: Antibacterial activity against Staphylococcus aureus ATCC 29213 assessed as reduction in bacterial growth incubated for 18 hrs by two-fold serial dilution method. The format is functional. The method, boiled down: (§2)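 Broth microdilution per CLSI 2015. Selection: compounds active in agar diffusion. Twofold (1:1) dilutions in 0.1 ml MH broth; inoculum 5 × 10^6 CFU/ml diluted suspension. Ampicillin/clavulanic acid as positive control.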

The subject of series [7] is Pseudomonas aeruginosa. Description: Antibacterial activity against Pseudomonas aeruginosa PAO1 assessed as reduction in bacterial growth incubated for 18 hrs by two-fold serial dilution method. The format is functional. The method, boiled down: as §2
Series [8] concerns Candida albicans. Description: Antifungal activity against Candida albicans CS35 assessed as reduction in fungal growth incubated for 18 hrs by two-fold serial dilution method. The class given is functional. The method, boiled down: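 Broth microdilution per CLSI M27-A3/M38-A2. Selection: compounds active in agar diffusion. Twofold (1:1) dilutions in 0.1 ml yeast peptone dextrose medium; fluconazole as positive control.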

The subject of series [9] is MCF7. Description: Induction of apoptosis in human MCF7 cells assessed as early apoptotic cells at […] incubated for 24 hrs by Annexin V-FITC and propidium iodide staining based flow cytometry analysis (reference value: 0.42 %). The class given is functional. The arrangement: dose or concentration left out as unconfirmed.
Series [10] is described as follows: Safety index, ratio of IC50 for cytotoxicity against human WI-38 cells to IC50 for antiproliferative activity against human HepG2 cells. The class given is toxicity, cell-based. As to conditions: WI-38 cells versus HepG2 cells.
A short description of series [11]: Safety index, ratio of IC50 for cytotoxicity against human WI-38 cells to IC50 for antiproliferative activity against human HeLa cells. The class given is toxicity, cell-based. As to conditions: WI-38 cells versus HeLa cells.
The target in series [12] is Phosphatidylinositol 4,5-bisphosphate 3-kinase catalytic subunit alpha isoform (Homo sapiens, UniProt P42336). Description: Inhibition of human PI3Kalpha by ELISA. The method, boiled down: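 Human PI3Kα activity measured by ELISA in wells coated with a PI3K-specific antibody. Standard or test compound was added at room temperature and absorbance read. A log–log standard curve related absorbance to standard concentration. Percent inhibition was calculated against control, and IC50 was obtained from concentration/inhibition curves.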
Background: ELISA stands for enzyme-linked immunosorbent assay.

In series [13] the test system is MCF7. Description: Induction of apoptosis in human MCF7 cells assessed as accumulation at preG1 phase at […] incubated for 24 hrs by propidium iodide staining based flow cytometry analysis (reference value: 1.78 %). The format is functional. The arrangement: dose or concentration left out as unconfirmed. (In general: Flow cytometry measures light scatter and fluorescence of single cells or particles in a stream.)

Series [14] in a line: Safety index, ratio of IC50 for cytotoxicity against human WI-38 cells to IC50 for antiproliferative activity against human MCF7 cells. The note with it: WI-38 cells versus MCF7 cells. The format is toxicity, cell-based.
Series [15] has as its system MCF7. Description: Induction of cell cycle arrest in human MCF7 cells assessed as accumulation at G0-G1 phase at […] incubated for 24 hrs by propidium iodide staining based flow cytometry analysis (reference value: 53.89 %). The format is functional. The arrangement: dose or concentration left out as unconfirmed.
The test system of series [16] is MCF7. Description: Induction of cell cycle arrest in human MCF7 cells assessed as accumulation at G2/M phase at […] incubated for 24 hrs by propidium iodide staining based flow cytometry analysis (reference value: 9.85 %). The arrangement: dose or concentration left out as unconfirmed. The class given is functional.
Series [17] deals with MCF7. Description: Induction of cell cycle arrest in human MCF7 cells assessed as accumulation at S phase at […] incubated for 24 hrs by propidium iodide staining based flow cytometry analysis (reference value: 36.26 %). The arrangement: dose or concentration left out as unconfirmed. The class given is functional.
Series [18] can be described thus: Safety index, ratio of IC50 for cytotoxicity against human WI-38 cells to IC50 for antiproliferative activity against human PC-3 cells. The format is toxicity, cell-based. The note with it: WI-38 cells versus PC-3 cells.
The test system of series [19] is MCF7. Description: Induction of apoptosis in human MCF7 cells assessed as necrotic cells at […] incubated for 24 hrs by Annexin V-FITC and propidium iodide staining based flow cytometry analysis (reference value: 1.21 %). The arrangement: dose or concentration left out as unconfirmed. The format is functional.
The test system of the next series is WI-38. Description: Cytotoxicity against human WI38 cells by MTT assay. The format is cell-based.
Series [20] concerns MCF7. Description: Induction of apoptosis in human MCF7 cells assessed as late apoptotic cells at […] incubated for 24 hrs by Annexin V-FITC and propidium iodide staining based flow cytometry analysis (reference value: 0.15 %). The format is functional. The arrangement: dose or concentration left out as unconfirmed.
Series [21] relates to Bacillus cereus. Description: Antibacterial activity against Bacillus cereus UW85 assessed as diameter of zone inhibition at 5 mg/ml incubated for 24 hrs by agar plate diffusion method. The note with it: read-out: DIZ. The format is functional. The method, boiled down:
as §1

Series [22] has as its system Bacillus cereus. Description: Antibacterial activity against Bacillus cereus UW85 assessed as reduction in bacterial growth incubated for 18 hrs by two-fold serial dilution method. The format is functional. The method, boiled down: as §2
In a further series the test system is Escherichia coli. Description: Antibacterial activity against Escherichia coli ATCC 12435 assessed as diameter of zone inhibition at 5 mg/ml incubated for 24 hrs by agar plate diffusion method. The note with it: read-out: DIZ. The format is functional. The method, boiled down:
as §1

A word on the IC50: it is the concentration that inhibits the measured activity by half. One may read the MIC as the least concentration at which growth counts as inhibited.

In brackets after ≈: the same amount, converted by molar mass.

Phosphatidylinositol 4,5-bisphosphate 3-kinase catalytic subunit alpha isoform, sequence (P42336 whole entry, canonical isoform): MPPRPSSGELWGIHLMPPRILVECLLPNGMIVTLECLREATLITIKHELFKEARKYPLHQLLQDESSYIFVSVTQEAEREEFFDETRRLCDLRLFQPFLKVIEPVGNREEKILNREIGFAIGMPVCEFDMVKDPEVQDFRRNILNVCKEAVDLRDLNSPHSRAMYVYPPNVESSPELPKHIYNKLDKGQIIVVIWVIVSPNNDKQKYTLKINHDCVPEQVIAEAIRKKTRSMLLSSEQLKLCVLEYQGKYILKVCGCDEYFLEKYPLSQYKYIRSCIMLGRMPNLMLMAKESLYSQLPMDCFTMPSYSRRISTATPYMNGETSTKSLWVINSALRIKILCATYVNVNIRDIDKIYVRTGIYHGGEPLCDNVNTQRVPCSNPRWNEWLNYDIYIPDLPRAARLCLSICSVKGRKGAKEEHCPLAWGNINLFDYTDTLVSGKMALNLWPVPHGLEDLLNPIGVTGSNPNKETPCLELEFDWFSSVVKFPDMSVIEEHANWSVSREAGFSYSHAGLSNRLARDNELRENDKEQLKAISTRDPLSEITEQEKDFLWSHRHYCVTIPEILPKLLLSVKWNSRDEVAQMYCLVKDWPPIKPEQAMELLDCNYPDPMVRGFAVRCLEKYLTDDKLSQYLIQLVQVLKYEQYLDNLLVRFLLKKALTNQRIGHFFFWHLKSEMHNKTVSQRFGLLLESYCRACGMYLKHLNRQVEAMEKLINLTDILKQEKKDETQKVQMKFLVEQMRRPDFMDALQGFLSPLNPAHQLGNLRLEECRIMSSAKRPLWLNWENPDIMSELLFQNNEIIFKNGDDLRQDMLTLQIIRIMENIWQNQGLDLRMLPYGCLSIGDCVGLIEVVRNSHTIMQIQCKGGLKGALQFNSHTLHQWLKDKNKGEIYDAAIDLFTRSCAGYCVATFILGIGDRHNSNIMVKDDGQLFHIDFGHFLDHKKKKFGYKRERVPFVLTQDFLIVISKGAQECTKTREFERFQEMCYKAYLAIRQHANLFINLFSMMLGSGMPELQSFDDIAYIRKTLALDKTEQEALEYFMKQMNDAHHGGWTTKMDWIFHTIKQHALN

For the compound `C/C(=N\Nc1nc(-c2cc3ccccc3o2)cs1)c1cc2ccccc2o1`, the IC50 in the series with PC-3 is 34.2 µM; with MCF7 [1] it was 25.6 µM; in the series with HepG2, 21.2 µM; in the series on HeLa, 24.1 µM. Besides, the zone of inhibition at 5000 µg/mL in series [2] was 2 mm.
Consider `O=CC(/N=N/c1ccc([N+](=O)[O-])cc1)=C(\O)c1cc2ccccc2o1`, for which the 50% inhibitory concentration (IC50) in the series with PC-3 turned out to be 49.6 µM; in the series on MCF7 [1], 43.2 µM; in the series with HepG2 it was 35.4 µM; with HeLa it was 37.8 µM. Besides, the zone of inhibition at 5000 µg/mL amounted to 6 mm in the series with Staphylococcus aureus [3], 10 mm in the series on Pseudomonas aeruginosa [4] and 9 mm in the series on Candida albicans [5]. The MIC with Staphylococcus aureus [6] amounted to 8 mg/L (≈ 23.7 µM); in the series with Pseudomonas aeruginosa [7], 512 mg/L (≈ 1520 µM); in the series on Candida albicans [8], 256 mg/L (≈ 759 µM).
Take `C/C(=N\Nc1nc(-c2ccccc2)cs1)c1cc2ccccc2o1`: the IC50 with PC-3 was determined as 16.7 µM; with MCF7 [1], 8.49 µM; in [12], 4.1 µM; in the series on HepG2, 10.3 µM; in the series with HeLa it was 11.7 µM; in the series on WI-38, 41.7 µM. The Activity in the series on MCF7 [9] is reported as 5.92%; in the series on MCF7 [13] it was 29.93%; in the series on MCF7 [15], 39.61%; in the series on MCF7 [16], 30.82%; in the series on MCF7 [17], 29.57%; in the series on MCF7 [19] it was 9.36%. For the same compound, the Activity with MCF7 [20] was 14.65%. The selectivity ratio in [10] is 4.04; in [11], 3.56; in [14], 4.91; in series [18] it was 2.49.
Turning to `C/C(=N\Nc1nc(-c2ccc(C)cc2)cs1)c1cc2ccccc2o1`, the IC50 stood at 21.4 µM in the series on PC-3, 11.1 µM in the series with MCF7 [1], 14.1 µM with HepG2 and 14.3 µM in the series with HeLa.
For `CN(C)/C=C/C(=O)c1cc2ccccc2o1`, in series [2], the zone of inhibition at 5000 µg/mL came to 5 mm. The MIC with Candida albicans [8] was found to be 256 mg/L (≈ 1190 µM).
On to `C/C(=N\Nc1nc(C)cs1)c1cc2ccccc2o1`, for which the IC50 in the series on PC-3 amounted to 8.99 µM; in the series on MCF7 [1], 4.89 µM; in series [12], 20.5 µM; in the series with HepG2 it was 4 µM; with WI-38, 44.3 µM. The selectivity ratio in series [10] amounted to 11.1; in series [11], 4.94; in series [14] it was 9.06; in series [18] it was 4.93. For the same compound, the zone of inhibition at 5000 µg/mL in the series on Bacillus cereus [21] was found to be 11 mm; in series [2] it was 7 mm; in the series with Candida albicans [5] it was 10 mm. The MIC with Bacillus cereus [22] is 128 mg/L (≈ 472 µM); with Staphylococcus aureus [6], 64 mg/L (≈ 236 µM); with Candida albicans [8], 128 mg/L (≈ 472 µM).
Take `O=CC(/N=N/c1ccc(Cl)cc1)=C(\O)c1cc2ccccc2o1`: the IC50 in the series on PC-3 was determined as 51.8 µM; with HepG2, 37.3 µM; in the series with HeLa, 38.2 µM. The zone of inhibition at 5000 µg/mL with Staphylococcus aureus [3] was 9 mm; in the series with Bacillus cereus [21] it was 6 mm. Further, the MIC in the series with Bacillus cereus [22] was 256 mg/L (≈ 783 µM); in the series on Staphylococcus aureus [6], 128 mg/L (≈ 392 µM).
Turning to `CC1(C)S[C@@H]2[C@H](NC(=O)[C@H](N)c3ccccc3)C(=O)N2[C@H]1C(=O)O` [AMPICILLIN], the zone of inhibition at 5000 µg/mL amounted to 6 mm with Staphylococcus aureus [3], 10 mm in the series on Bacillus cereus [21] and 10 mm with Escherichia coli. The MIC with Bacillus cereus [22] was 128 mg/L (≈ 366 µM); in the series on Staphylococcus aureus [6] it was 128 mg/L (≈ 366 µM); with Pseudomonas aeruginosa [7], over 5000 mg/L.
In the case of `OC(Cn1cncn1)(Cn1cncn1)c1ccc(F)cc1F` [FLUCONAZOLE], the zone of inhibition at 5000 µg/mL in the series on Candida albicans [5] is 8 mm. In the series with Candida albicans [8], the MIC is 256 mg/L (≈ 836 µM).

Values taken from ChEMBL document CHEMBL4680335, “Synthesis, anticancer and antimicrobial evaluation of new benzofuran based derivatives: PI3K inhibition, quorum sensing and molecular modeling study” (Bioorg Med Chem, 2021).
